LEDGF integ inh = blocks HIV-1 LEDGF/p75-dependent DNA integration; TR-FRET IN-LEDGF/p75 DNA integration, Eu/Cy5; inhibition, % at 3.7 µM; actives 0.64% (n = 370,000);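 active = inhibition above the screen-wide mean plus 3 SD, cut at about 13% in these data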;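 also: signal is the Cy5 over europium emission ratio at 671 and 618 nm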
ARFGAP1 inhibitor = inhibits rat ARF GTPase activating protein 1; actives 0.26% (n = 360,000); Arfgap1-stimulated ARF1 GTP hydrolysis, GDP FP detection; inhibition, % at 16.5 µM;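 active = inhibition above a per-plate limit, mean inhibition of low control wells plus 3 SD, cut at about 25% in these data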
Target sequence (Q62848 1-136 limits assumed): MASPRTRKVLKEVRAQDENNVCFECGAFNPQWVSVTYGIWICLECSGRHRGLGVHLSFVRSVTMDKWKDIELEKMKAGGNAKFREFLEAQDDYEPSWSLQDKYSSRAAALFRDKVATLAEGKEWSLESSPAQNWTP
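Repeats: one replicate per compound; assay system: rat Arfgap1 catalytic domain, aa 1-136; times: enzyme reaction 120 min at 25 °C after 20 min preincubation; detection: FP of antibody-bound GDP Alexa 633 tracer, ex 620/em 688 nm; benchmarks: high control wells lacking Arfgap1, low control full reaction with DMSO; reagent: human ARF1(Δ1-17)-GTP substrate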
ASAP1 inh = inhibitors of human ASAP1 ArfGAP activity; actives 0.19% (n = 360,000); ASAP1-stimulated ARF1 GTP hydrolysis, GDP FP detection; inhibition, % at 16.5 µM; Q9ULH1; in the data active = inhibition above about 25%
Target sequence (Q9ULH1 325-724 limits assumed): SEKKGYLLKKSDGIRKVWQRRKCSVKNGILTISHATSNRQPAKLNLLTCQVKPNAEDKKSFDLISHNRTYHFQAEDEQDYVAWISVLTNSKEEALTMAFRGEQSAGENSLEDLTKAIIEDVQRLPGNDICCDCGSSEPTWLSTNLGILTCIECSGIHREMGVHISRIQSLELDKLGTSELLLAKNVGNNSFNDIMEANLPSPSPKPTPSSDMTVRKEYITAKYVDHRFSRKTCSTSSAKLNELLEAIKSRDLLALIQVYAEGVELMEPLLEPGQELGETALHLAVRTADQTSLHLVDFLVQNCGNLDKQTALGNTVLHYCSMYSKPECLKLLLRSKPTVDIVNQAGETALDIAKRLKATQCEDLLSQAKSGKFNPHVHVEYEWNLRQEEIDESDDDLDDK
TDP2 absorb = TDP2 (human) inhibition, absorbance primary screen; O95551; recombinant TDP2, T5PNP hydrolysis, p-nitrophenol absorbance 415 nm; inhibition, % at 12.8 µM; actives 0.34% (n = 370,000);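 active = inhibition above the mean of all tested compounds plus 3 SD, set per campaign, cut at about 25% in these data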
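Read-out basis: percent inhibition. System: recombinant human TDP2. Buffer or medium: Mg2+-containing Tris-HCl buffer, pH 7.5. Repeats: single replicate. Timing: reaction 2 h, 37 °C. Benchmarks: high control without enzyme, low control DMSO plus TDP2. Probe or stimulus: 5 mM T5PNP. Doses: 12.8 µM only. Measured by: epi absorbance of p-nitrophenol freed from T5PNP by hydrolysis.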
CASP6 VEID inh = caspase-6 (human) enzyme inhibition; inhibition, % at 12.5 µM; AID 686996; actives 0.53% (n = 350,000); purified caspase-6, Z-VEID-R110 cleavage fluorescence;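 active = mean inhibition across replicates at least about 35%, with every replicate also reaching that limit, limit read from the data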
A number is an active result. Sampled rows, rich in hits. Any-hit rate of the full collection: about 1.3%.

`O=S(=O)(c1ccc(F)cc1)N1CCCCN2[C@@H](CO)[C@H](c3ccc(-c4ccccc4)cc3)[C@@H]2C1` gave CASP6 VEID inh inactive.
For CCOc1ccc2[nH]c3c(NCCN(CC)CC)ncnc3c2c1 the results were LEDGF integ inh inactive, ARFGAP1 inhibitor inactive, ASAP1 inh inactive, TDP2 absorb inactive and CASP6 VEID inh inactive.
For O=c1ccc2[n+]([O-])c3ccc(O)cc3oc-2c1 the results were LEDGF integ inh 61, ARFGAP1 inhibitor inactive, ASAP1 inh inactive, TDP2 absorb inactive and CASP6 VEID inh 88.
O=C(CSc1nc2ccccc2c(=O)[nH]1)Nc1ccc(C(=O)O)cc1 was read as LEDGF integ inh inactive, ARFGAP1 inhibitor inactive, ASAP1 inh inactive, TDP2 absorb inactive and CASP6 VEID inh 37.
For O=C(O)COc1ccc2c(c1)O/C(=C\c1cccs1)C2=O the results were LEDGF integ inh inactive, ARFGAP1 inhibitor inactive, ASAP1 inh inactive, TDP2 absorb inactive and CASP6 VEID inh inactive.
Cc1ccc(NC2C(=O)NC(=O)NC2=O)cc1 was read as LEDGF integ inh inactive, ARFGAP1 inhibitor inactive, ASAP1 inh 32, TDP2 absorb inactive and CASP6 VEID inh inactive.
COc1ccc(S(=O)(=O)c2c(N)n(Cc3ccco3)c3nc4ccccc4nc23)cc1 was read as LEDGF integ inh 14.6, ARFGAP1 inhibitor inactive, ASAP1 inh inactive and TDP2 absorb inactive.
Screening Cc1ccccc1C(c1ccccc1Cl)N(C)C (stereo unspecified) returned LEDGF integ inh inactive, ARFGAP1 inhibitor inactive, ASAP1 inh inactive, TDP2 absorb inactive and CASP6 VEID inh inactive.
`COCCn1c(SCCN2CCOCC2)nc2c1c(=O)[nH]c(=O)n2C` gave LEDGF integ inh inactive, ARFGAP1 inhibitor inactive, ASAP1 inh inactive, TDP2 absorb inactive and CASP6 VEID inh 36.
COc1ccc(-c2cc(=O)c3c(O)cc(O)cc3o2)cc1 was read as LEDGF integ inh inactive, ARFGAP1 inhibitor inactive, ASAP1 inh inactive, TDP2 absorb inactive and CASP6 VEID inh inactive.
For CCC(CC)COC(=O)C1=C(C)NC(=O)NC1c1cc(OC)ccc1OC (stereo unspecified) the results were LEDGF integ inh inactive, ARFGAP1 inhibitor inactive, ASAP1 inh inactive, TDP2 absorb inactive and CASP6 VEID inh 68.
O=C(O)c1cccc(-n2cccc2/C=N/O)c1 was read as LEDGF integ inh inactive, ARFGAP1 inhibitor inactive, ASAP1 inh inactive and TDP2 absorb inactive.
Screening O=C(O)c1ccc(N=Nc2c(O)[nH]c3cc(Cl)ccc23)cc1 returned LEDGF integ inh inactive, ARFGAP1 inhibitor inactive, ASAP1 inh inactive, TDP2 absorb inactive and CASP6 VEID inh 38.3.
For CCN(c1ccc(NC(=O)CSc2ccc3c(c2)OCCO3)cc1)C(C)C the results were LEDGF integ inh inactive, ARFGAP1 inhibitor inactive, ASAP1 inh inactive, TDP2 absorb inactive and CASP6 VEID inh inactive.
O=CC(O)C1OC(=O)C(O)C1O (stereo unspecified) was read as LEDGF integ inh inactive, ARFGAP1 inhibitor inactive, ASAP1 inh inactive, TDP2 absorb inactive and CASP6 VEID inh 41.3.
`Cc1onc(-c2ccccc2)c1C(=O)Nc1nc(-c2ccccc2)cs1` gave LEDGF integ inh inactive, ARFGAP1 inhibitor inactive, ASAP1 inh inactive and TDP2 absorb inactive.
For OC(c1ccc(F)cc1)c1ncc(-c2ccccc2F)[nH]1 (stereo unspecified) the results were LEDGF integ inh inactive, ARFGAP1 inhibitor inactive, ASAP1 inh inactive, TDP2 absorb inactive and CASP6 VEID inh 39.
For O=C(C1CC1)N1[C@H](CO)[C@H]2c3ccccc3N(S(=O)(=O)c3ccc(F)cc3)C[C@H]21 the results were CASP6 VEID inh inactive.
For Nc1ccc2nc(-c3ccc(-c4nc5ccc(N)cc5[nH]4)cc3)[nH]c2c1 the results were LEDGF integ inh inactive, ARFGAP1 inhibitor inactive, ASAP1 inh inactive, TDP2 absorb inactive and CASP6 VEID inh inactive.
Cc1nn(CCc2nc(-c3ccco3)cs2)c2[nH]c(=O)cc(C(F)(F)F)c12 was read as LEDGF integ inh inactive, ARFGAP1 inhibitor inactive, ASAP1 inh inactive, TDP2 absorb inactive and CASP6 VEID inh 49.
For Cc1ccc(Sc2ncccc2C(=O)NC2CCCCCC2)cc1C the results were LEDGF integ inh inactive, ARFGAP1 inhibitor inactive, ASAP1 inh inactive and TDP2 absorb inactive.
`COc1ccc(-c2nn(-c3ccccc3)cc2/C=C2/SC(=S)N(CCC(=O)O)C2=O)cc1` gave LEDGF integ inh inactive, ARFGAP1 inhibitor inactive, ASAP1 inh inactive, TDP2 absorb inactive and CASP6 VEID inh 47.
CCCCN(C(=O)c1cccc(-n2cccc2)c1)c1c(N)n(CCCC)c(=O)[nH]c1=O was read as LEDGF integ inh 27, ARFGAP1 inhibitor inactive, ASAP1 inh inactive, TDP2 absorb inactive and CASP6 VEID inh 43.
`Cc1nnc(SCC(=O)N(C)C2CCCCC2)n1C` gave LEDGF integ inh inactive, ARFGAP1 inhibitor inactive, ASAP1 inh inactive, TDP2 absorb inactive and CASP6 VEID inh 55.
For CC(Nc1ccc2ccccc2c1)C(=O)N/N=C/c1ccncc1 (stereo unspecified) the results were LEDGF integ inh inactive, ARFGAP1 inhibitor inactive, ASAP1 inh inactive, TDP2 absorb inactive and CASP6 VEID inh 61.
For O=Cc1ccc(-c2ccccc2C(=O)O)o1 the results were LEDGF integ inh inactive, ARFGAP1 inhibitor inactive, ASAP1 inh inactive, TDP2 absorb inactive and CASP6 VEID inh inactive.
For Cn1cccc1/C=N/n1c(-c2ccc(C(C)(C)C)cc2)n[nH]c1=S the results were LEDGF integ inh inactive, ARFGAP1 inhibitor inactive, ASAP1 inh inactive and TDP2 absorb inactive.
CC(C)CC(=O)Nc1ccc(S(=O)(=O)N2CCCC2)cc1 was read as LEDGF integ inh inactive, ARFGAP1 inhibitor inactive, ASAP1 inh inactive, TDP2 absorb inactive and CASP6 VEID inh inactive.
CCN(c1ccccc1)S(=O)(=O)c1ccc(OC)c(OC)c1 was read as CASP6 VEID inh inactive.
Screening O=C(COc1ccccc1Br)NCCC1=CCCCC1 returned LEDGF integ inh inactive, ARFGAP1 inhibitor inactive, ASAP1 inh inactive, TDP2 absorb inactive and CASP6 VEID inh inactive.
For COC(=O)c1ccc(NC(=S)N2CCN(Cc3cccc(C)c3)CC2)cc1 the results were LEDGF integ inh inactive, ARFGAP1 inhibitor inactive, ASAP1 inh inactive and TDP2 absorb inactive.
Screening COc1cc(/C=C2/C(=O)NN(c3ccc(Cl)cc3)C2=O)cc(Br)c1O returned LEDGF integ inh inactive, ARFGAP1 inhibitor inactive, ASAP1 inh inactive, TDP2 absorb inactive and CASP6 VEID inh 81.
Screening O=C1C=C(Nc2ccccc2)c2ccccc2C1=O returned LEDGF integ inh inactive, ARFGAP1 inhibitor inactive, ASAP1 inh inactive, TDP2 absorb inactive and CASP6 VEID inh 97.3.
